The source made the active and inactive calls. The rule behind the calls is not given here.

In experiment [1] the target is T1, Sodium-dependent serotonin transporter (Homo sapiens, UniProt P31645). Kind of experiment: Displacement of [3H]citalopram from human SERT expressed in HEK293 cells. Type of experiment: cell-based. Summed up: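 Membrane homogenates from HEK-293 cells stably expressing human SERT, incubated 1 h at 25 °C with 2 nM [3H]citalopram (85 Ci/mmol) and increasing test concentrations. Non-specific binding defined with 10 µM fluoxetine. Specific binding plotted against −log drug concentration, and the midpoint of the displacement curve was taken as IC50.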

Experiment [2] concerns the target T2, Sodium-dependent dopamine transporter (Homo sapiens, UniProt Q01959). Kind of experiment: Inhibition of human DAT at 1 uM.
Experiment [3] deals with T3, Sodium-dependent noradrenaline transporter (Homo sapiens, UniProt P23975). Kind of experiment: Inhibition of human NET at 1 uM.
In experiment [4] the target is T1, Sodium-dependent serotonin transporter. Kind of experiment: Displacement of [125I]RTI-55 from human SERT expressed in HEK293 cells. It counts as cell-based. In a few lines: (§1)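 Membrane homogenates from HEK-293 cell lines stably transfected with the human transporter, incubated with 125I ligands: [125I]RTI-55 for SERT (260 pM) and DAT (125 pM), and custom [125I]nisoxetine for NET (300 pM). Reactions run in 384-well format and filter-harvested. IC50 taken from a 20-point concentration curve in a single experiment.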

The target in experiment [5] is T2, Sodium-dependent dopamine transporter. Kind of experiment: Displacement of [125I]RTI-55 from human DAT expressed in HEK293 cells. It counts as cell-based. Summed up: as §1
The target in experiment [6] is T3, Sodium-dependent noradrenaline transporter. Kind of experiment: Displacement of [125I]Nisoxetine from human NET expressed in HEK293 cells. Type of experiment: cell-based. Summed up:
as §1

Experiment [7] concerns Rattus norvegicus. Kind of experiment: Increase in fluoxetine-induced serotonin concentration in rat frontal cortex by microdialysis at 1 mg/kg, ip. Type of experiment: functional, organism-based. Also noted: dose 1 mg/kg.
Experiment [8] deals with Rattus norvegicus. Kind of experiment: Increase in fluoxetine-induced serotonin concentration in rat frontal cortex by microdialysis at 10 mg/kg, po. Also on record: dose 10 mg/kg. It counts as functional, organism-based.

T1 sequence (P31645 whole entry): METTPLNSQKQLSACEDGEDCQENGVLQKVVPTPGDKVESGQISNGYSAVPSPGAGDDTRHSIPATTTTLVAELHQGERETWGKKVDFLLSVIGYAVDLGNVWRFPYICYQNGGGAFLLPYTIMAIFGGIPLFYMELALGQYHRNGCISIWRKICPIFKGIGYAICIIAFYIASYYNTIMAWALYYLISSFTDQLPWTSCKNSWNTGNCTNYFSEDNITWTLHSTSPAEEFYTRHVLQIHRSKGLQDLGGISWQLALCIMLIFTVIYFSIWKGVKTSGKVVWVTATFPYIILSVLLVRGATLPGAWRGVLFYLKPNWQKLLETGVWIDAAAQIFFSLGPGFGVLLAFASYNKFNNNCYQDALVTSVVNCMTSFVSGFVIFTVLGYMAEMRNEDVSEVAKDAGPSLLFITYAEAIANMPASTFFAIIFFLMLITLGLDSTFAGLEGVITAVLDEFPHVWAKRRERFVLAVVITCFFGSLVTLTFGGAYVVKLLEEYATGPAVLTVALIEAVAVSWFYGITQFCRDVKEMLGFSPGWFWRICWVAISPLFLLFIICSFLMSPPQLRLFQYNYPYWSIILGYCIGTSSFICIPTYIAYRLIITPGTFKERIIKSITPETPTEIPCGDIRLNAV
T2 sequence (Q01959 whole entry): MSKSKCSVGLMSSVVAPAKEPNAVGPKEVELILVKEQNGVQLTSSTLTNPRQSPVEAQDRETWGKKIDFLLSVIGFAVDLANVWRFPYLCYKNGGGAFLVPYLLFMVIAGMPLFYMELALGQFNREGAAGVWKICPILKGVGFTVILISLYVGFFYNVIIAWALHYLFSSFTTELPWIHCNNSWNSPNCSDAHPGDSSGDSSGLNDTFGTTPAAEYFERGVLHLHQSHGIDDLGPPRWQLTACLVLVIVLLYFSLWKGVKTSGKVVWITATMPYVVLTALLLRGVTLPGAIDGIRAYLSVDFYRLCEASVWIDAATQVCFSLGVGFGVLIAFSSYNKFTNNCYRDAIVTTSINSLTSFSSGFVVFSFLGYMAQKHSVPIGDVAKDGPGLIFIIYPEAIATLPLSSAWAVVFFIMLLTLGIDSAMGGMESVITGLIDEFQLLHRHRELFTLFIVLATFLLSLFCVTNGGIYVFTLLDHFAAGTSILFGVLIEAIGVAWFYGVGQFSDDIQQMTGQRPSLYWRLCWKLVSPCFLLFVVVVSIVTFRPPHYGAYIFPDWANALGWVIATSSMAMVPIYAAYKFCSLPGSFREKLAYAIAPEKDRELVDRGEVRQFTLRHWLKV
T3 sequence (P23975 whole entry): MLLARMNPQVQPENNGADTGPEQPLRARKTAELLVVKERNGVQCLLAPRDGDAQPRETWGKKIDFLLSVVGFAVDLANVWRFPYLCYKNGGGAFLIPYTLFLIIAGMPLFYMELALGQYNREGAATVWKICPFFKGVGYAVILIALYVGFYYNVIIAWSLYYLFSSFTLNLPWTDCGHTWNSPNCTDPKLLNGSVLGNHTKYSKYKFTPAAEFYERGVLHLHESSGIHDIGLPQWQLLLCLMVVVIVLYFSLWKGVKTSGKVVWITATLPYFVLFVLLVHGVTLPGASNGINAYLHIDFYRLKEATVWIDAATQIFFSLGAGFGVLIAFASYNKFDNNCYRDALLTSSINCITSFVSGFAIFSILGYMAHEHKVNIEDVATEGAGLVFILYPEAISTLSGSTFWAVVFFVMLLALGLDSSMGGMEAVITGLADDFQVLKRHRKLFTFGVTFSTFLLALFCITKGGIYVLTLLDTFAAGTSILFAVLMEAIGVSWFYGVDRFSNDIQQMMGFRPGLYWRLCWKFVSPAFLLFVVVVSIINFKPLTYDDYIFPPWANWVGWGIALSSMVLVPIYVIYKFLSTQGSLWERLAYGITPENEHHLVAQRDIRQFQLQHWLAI

`CN(C)C1CC=C(c2c[nH]c3ccccc23)CC1` (stereo not given) returned an IC50 in experiment [1] of 3.1 nM. Further, the inhibition in experiment [2] was 67%; in experiment [3], 70%.
Turning to `CN(C)[C@H]1CC=C(c2c[nH]c3ccc(C#N)cc23)CC1`, the IC50 in experiment [1] came to 0.72 nM; in experiment [4], 0.4 nM; in experiment [5] it was 290 nM; in experiment [6] it was 390 nM.
With `CN(C)C1CC=C(c2c[nH]c3ccc(C#N)cc23)CC1` (stereo not given), the IC50 in experiment [1] stood at 1.6 nM; in experiment [4], 0.34 nM; in experiment [5], 97 nM; in experiment [6], 57 nM. The results for the inhibition in experiment [2] and in experiment [3] were 71% and 90%, respectively. Also, the outcome in the experiment on Rattus norvegicus [7] and in the experiment on Rattus norvegicus [8] was Active.
In experiment [1], `CN1CC=C(c2c[nH]c3ccc(C#N)cc23)CC1` gave an IC50 of 19 nM. For the same compound, the inhibition in experiment [2] was determined as 56%; in experiment [3], 15%.
In the case of `CN1CC=C(c2c[nH]c3ccc(Br)cc23)CC1`, in experiment [1], the IC50 amounted to 210 nM.
As to `CN(C)C1CC=C(c2c[nH]c3ccc(F)cc23)CC1` (stereo not given), in experiment [1], the IC50 was determined as 14 nM. Further, the inhibition in experiment [2] is 23%; in experiment [3] it was 35%.
In the same order, the values of `CN1CC=C(c2c[nH]c3ccc([N+](=O)[O-])cc23)CC1` are 40 nM, 73% and 27%.
`COc1ccc2[nH]cc(C3=CCN(C)CC3)c2c1` displayed a concentration for half-maximal inhibition (IC50) in experiment [1] of 730 nM.
`CN(C)C1CC=C(c2c[nH]c3ccc([N+](=O)[O-])cc23)CC1` (stereo not given) returned an IC50 in experiment [1] of 1 nM. Besides, the inhibition is 74% in experiment [2] and 81% in experiment [3].
On to `Cc1ccc2[nH]cc(C3=CCN(C)CC3)c2c1`, for which the IC50 in experiment [1] was found to be 910 nM.
On the same count and under the same terms, the value for `CN1CC=C(c2c[nH]c3ccc(Cl)cc23)CC1` was 240 nM.
Turning to `CN(C)C1CC=C(c2c[nH]c3ccc(Cl)cc23)CC1` (stereo not given), the 50% inhibitory concentration (IC50) in experiment [1] came to 19 nM. Further, the inhibition in experiment [2] was 16%; in experiment [3] it was 34%.
Consider `CN(C)[C@@H]1CC=C(c2c[nH]c3ccc(C#N)cc23)CC1`, for which the 50% inhibitory concentration (IC50) was 1.1 nM in experiment [1], 0.56 nM in experiment [4], 80 nM in experiment [5] and 37 nM in experiment [6].
As for `CN(C)C1CC=C(c2c[nH]c3ccc(Br)cc23)CC1` (stereo not given), in experiment [1], the IC50 stood at 5.3 nM. Further, the inhibition in experiment [2] amounted to 95%; in experiment [3] it was 99%.
`COc1ccc2[nH]cc(C3=CCC(N(C)C)CC3)c2c1` (stereo not given): the IC50 in experiment [1] is 150 nM.
In turn, `CN1CC=C(c2c[nH]c3ccc(F)cc23)CC1` gave an IC50 in experiment [1] of 160 nM.
Turning to `CN1CC=C(c2c[nH]c3ccccc23)CC1`, the IC50 in experiment [1] was 690 nM.
Same read-out and setting: to `Cc1ccc2[nH]cc(C3=CCC(N(C)C)CC3)c2c1` (stereo not given) belongs 770 nM.

Source of the values: ChEMBL document CHEMBL1147933, “Conformationally restricted homotryptamines 3. Indole tetrahydropyridines and cyclohexenylamines as selective serotonin reuptake inhibitors” (Bioorg Med Chem Lett, 2007).
